Laboratory results taken from ChEMBL document CHEMBL1129660, “Studies on 6-aminoquinolones: synthesis and antibacterial evaluation of 6-amino-8-methylquinolones” (J Med Chem, 1996).
Converted amounts (≈) assume the structure as drawn.

Legend:
Enterococcus faecalis [1] = experiment: Antibacterial activity tested against Enterococcus faecalis; type: functional
Enterobacter cloacae = experiment: Antibacterial activity tested against Enterobacter cloacae OMNFI 174; type: functional
Escherichia coli [2] = experiment: Antibacterial activity tested against Escherichia coli ATCC 8739; type: functional
Outline: (§1)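 MICs (µg/mL) determined by conventional agar dilution against a panel of eight Gram-negative and five Gram-positive reference strains.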

Escherichia coli [3] = experiment: Inhibitory activity against gyrase supercoiling activity from Escherichia coli; type: functional
Outline: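 Inhibition of DNA gyrase supercoiling activity, by a previously described protocol with slight modifications. IC50 derived by densitometric quantification of the supercoiled DNA peak in an agarose gel.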

Pseudomonas aeruginosa = experiment: Antibacterial activity tested against P. ae (Pseudomonas aeruginosa) ATCC 9027; type: functional; outline: as §1
Enterococcus faecium [4] = experiment: Antibacterial activity tested against Enterococcus faecium; Range is 1-32 ug/mL; type: functional
[5] = tested on: Staphylococcus epidermidis; experiment: Antibacterial activity tested against Staphylococcus epidermidis CPHL A2; type: functional; outline: as §1
Bacteria = experiment: Geometric mean of antibacterial activity (Gram +ve bacteria) of the compound; type: functional
Outline: (§2)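 Geometric means calculated from agar-dilution MICs (µg/mL), taken separately across the five Gram-positive and the eight Gram-negative panel strains.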

Klebsiella pneumoniae = experiment: Antibacterial activity tested against Klebsiella pneumoniae (Klebsiella pneumoniae) ATCC 10031; type: functional; outline: as §1
[6] = Geometric mean of antibacterial activity (Gram -ve bacteria) of the compound; type: functional; outline: as §2
Streptococcus pneumoniae [7] = experiment: Antibacterial activity tested against Streptococcus pneumoniae; type: functional
Providencia stuartii = experiment: Antibacterial activity tested against Providencia stuartii CNUR 5; type: functional; outline: as §1
[8] = tested on: Staphylococcus epidermidis; experiment: Antibacterial activity tested against Staphylococcus epidermidis HCF Berset C; type: functional; outline: as §1
Enterococcus faecalis [9] = experiment: Antibacterial activity tested against Streptococcus faecalis LEP Br; type: functional; outline: as §1
Proteus vulgaris = experiment: Antibacterial activity tested against Proteus vulgaris CNUR 5; type: functional; outline: as §1
Staphylococcus aureus [10] = experiment: Antibacterial activity against Staphylococcus aureus ATCC 6538; type: functional; outline: as §1
Staphylococcus aureus [11] = experiment: Antibacterial activity against Staphylococcus aureus MPR 5; type: functional; outline: as §1
Escherichia coli [12] = experiment: Antibacterial activity tested against Escherichia coli ISF 432; type: functional; outline: as §1
Staphylococcus aureus [13] = experiment: Antibacterial activity tested against Staphylococcus aureus; Range is 0.06-0.13 ug/mL; type: functional
Shigella = experiment: Antibacterial activity tested against Shigella enteritidis; type: functional; outline: as §1
Staphylococcus aureus [14] = experiment: Antibacterial activity tested against Staphylococcus aureus Methicillin-and Ciprofloxacin resistants; Range is 2-4 ug/mL; type: functional
Enterococcus faecium [15] = experiment: Antibacterial activity tested against Enterococcus faecium; Range is 1-2 ug/mL; type: functional
Streptococcus pneumoniae [16] = experiment: Antibacterial activity tested against Streptococcus pneumoniae; Range is 1-2 ug/mL; type: functional
Staphylococcus aureus [17] = experiment: Antibacterial activity tested against Staphylococcus aureus; Range is 0.016-0.13 ug/mL; type: functional
Enterococcus faecalis [18] = experiment: Antibacterial activity tested against Enterococcus faecalis; Range is 0.13-0.5 ug/mL; type: functional
Staphylococcus aureus [19] = experiment: Antibacterial activity tested against Staphylococcus aureus Methicillin-and Ciprofloxacin resistants; Range is 4-32 ug/mL; type: functional
Streptococcus pneumoniae [20] = experiment: Antibacterial activity tested against Streptococcus pneumoniae; Range is 0.5-2 ug/mL; type: functional
Enterococcus faecium [21] = experiment: Antibacterial activity tested against Enterococcus faecium; Range is 0.25-4 ug/mL; type: functional
Enterococcus faecalis [22] = experiment: Antibacterial activity tested against Enterococcus faecalis; Range is 0.25-0.5 ug/mL; type: functional
Staphylococcus aureus [23] = experiment: microbe, parasite or virus in culture
Mus musculus [24] = experiment: Efficacy against Septicemia caused by Staphylococcus aureus in mice by Oral administration; type: functional
Outline: (§3)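 S. aureus Smith ATCC19636, overnight brain-heart infusion culture diluted in 5% mucin, given i.p. (0.5 mL) to male and female CD-1 mice (18-22 g). Single s.c. or oral dose within 10 min of infection, drug in DMSO/0.5% methocel or as suspension. 3-5 dose groups of six mice; ED50 with 95% limits by Spearman-Kärber from day-7 survival.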

Enterococcus faecalis [25] = experiment: microbe, parasite or virus in culture
Staphylococcus aureus [26] = experiment: microbe, parasite or virus in culture; remark: listed apart in the source
Enterococcus faecium [27] = experiment: microbe, parasite or virus in culture
Mus musculus [28] = experiment: Efficacy against Septicemia caused by Staphylococcus aureus in mice by subcutaneous administration; type: functional; settings: sc; outline: as §3

Structure (SMILES)	MIC (Enterobacter cloacae) [µg/mL]	MIC (Escherichia coli [2]) [µg/mL]	IC50 (Escherichia coli [3]) [µg/mL]	MIC (Pseudomonas aeruginosa) [µg/mL]	MIC [5] [µg/mL]	Geometric mean (Bacteria)	MIC (Klebsiella pneumoniae) [µg/mL]	Geometric mean [6]	MIC (Providencia stuartii) [µg/mL]	MIC [8] [µg/mL]	MIC (Enterococcus faecalis [9]) [µg/mL]	MIC (Proteus vulgaris) [µg/mL]	MIC (Staphylococcus aureus [10]) [µg/mL]	MIC (Staphylococcus aureus [11]) [µg/mL]	MIC (Escherichia coli [12]) [µg/mL]	MIC (Staphylococcus aureus [13]) [µg/mL]	MIC (Shigella) [µg/mL]	MIC (Staphylococcus aureus [14]) [µg/mL]	other results
Cc1c(N2C[C@@H](C)O[C@@H](C)C2)c(N)cc2c(=O)c(C(=O)O)cn(C3CC3)c12	1 (≈ 2.69 µM)	0.008 (≈ 0.0215 µM)	> 50	4 (≈ 10.8 µM)	0.125 (≈ 0.337 µM)	0.107	0.08 (≈ 0.215 µM)	0.336	1 (≈ 2.69 µM)	0.125 (≈ 0.337 µM)	1 (≈ 2.69 µM)	8 (≈ 21.5 µM)	0.03 (≈ 0.0808 µM)	0.03 (≈ 0.0808 µM)	0.008 (≈ 0.0215 µM)	0.06 (≈ 0.162 µM)	1 (≈ 2.69 µM)	2 (≈ 5.38 µM)	MIC (Enterococcus faecalis [1]): 0.05 µg/mL (≈ 0.135 µM); MIC (Enterococcus faecium [4]): 1 µg/mL (≈ 2.69 µM); MIC (Streptococcus pneumoniae [7]): 2 µg/mL (≈ 5.38 µM)
Cc1c(N2CCCCC2)c(N)cc2c(=O)c(C(=O)O)cn(C3CC3)c12	0.25 (≈ 0.732 µM)	0.03 (≈ 0.0879 µM)	3.22 (≈ 9.43 µM)	1 (≈ 2.93 µM)	0.125 (≈ 0.366 µM)	0.123	0.03 (≈ 0.0879 µM)	0.225	0.5 (≈ 1.46 µM)	0.125 (≈ 0.366 µM)	0.5 (≈ 1.46 µM)	8 (≈ 23.4 µM)	0.06 (≈ 0.176 µM)	0.06 (≈ 0.176 µM)	0.03 (≈ 0.0879 µM)		0.25 (≈ 0.732 µM)	2 (≈ 5.86 µM)	MIC (Enterococcus faecium [15]): 1 µg/mL (≈ 2.93 µM); MIC (Streptococcus pneumoniae [16]): 1 µg/mL (≈ 2.93 µM); MIC (Staphylococcus aureus [17]): 0.016 µg/mL (≈ 0.0469 µM); MIC (Enterococcus faecalis [18]): 0.5 µg/mL (≈ 1.46 µM)
Cc1c(N2CCC(O)CC2)c(N)cc2c(=O)c(C(=O)O)cn(C3CC3)c12	0.5 (≈ 1.4 µM)	1 (≈ 2.8 µM)	5.74 (≈ 16.1 µM)	2 (≈ 5.6 µM)	0.06 (≈ 0.168 µM)	0.106	0.03 (≈ 0.0839 µM)	0.495	1 (≈ 2.8 µM)	0.06 (≈ 0.168 µM)	0.5 (≈ 1.4 µM)	16 (≈ 44.8 µM)	0.06 (≈ 0.168 µM)	0.125 (≈ 0.35 µM)	0.03 (≈ 0.0839 µM)	0.06 (≈ 0.168 µM)	0.25 (≈ 0.699 µM)		MIC (Staphylococcus aureus [19]): 4 µg/mL (≈ 11.2 µM); MIC (Streptococcus pneumoniae [20]): 0.5 µg/mL (≈ 1.4 µM); MIC (Enterococcus faecium [21]): 0.25 µg/mL (≈ 0.699 µM); MIC (Enterococcus faecalis [22]): 0.25 µg/mL (≈ 0.699 µM)
O=C(O)c1cn(C2CC2)c2cc(N3CCNCC3)c(F)cc2c1=O [CIPROFLOXACIN]				0.06 (≈ 0.181 µM)	0.06 (≈ 0.181 µM)	0.092		0.033	0.06 (≈ 0.181 µM)	0.06 (≈ 0.181 µM)	0.5 (≈ 1.51 µM)	0.5 (≈ 1.51 µM)	0.06 (≈ 0.181 µM)	0.06 (≈ 0.181 µM)					MIC (Staphylococcus aureus [23]): 0.13 µg/mL (≈ 0.392 µM); ED50 (Mus musculus [24]): 7 mg/kg; MIC (Enterococcus faecalis [25]): 0.5 µg/mL (≈ 1.51 µM); MIC (Staphylococcus aureus [26]): 4 µg/mL (≈ 12.1 µM); MIC (Enterococcus faecium [27]): 1 µg/mL (≈ 3.02 µM); ED50 (Mus musculus [28]): 0.9 mg/kg
